Among the data in ChEMBL document CHEMBL1152918, “Simplexins A-I, eunicellin-based diterpenoids from the soft coral Klyxum simplex” (2009) are EC50 and Activity values, retold here.

What all share (type): functional
One test concerns HeLa. Description: Cytotoxicity against human HeLa cells by MTT assay. The settings on record: read-out: ED50 (the source's name). For orientation: Tetrazolium assays rely on reduction of a dye to a coloured formazan, in cell work by metabolically active cells.
In the next test the test system is HEp-2. Description: Cytotoxicity against human Hep2 cells by MTT assay. Conditions: read-out: ED50 (the source's name).
A further test deals with MCF7. Description: Cytotoxicity against human MCF7 cells by MTT assay. The settings on record: read-out: ED50 (the source's name).
For another test, the system named is Daoy. In words: Cytotoxicity against human DaOY cells by MTT assay. Conditions: read-out: ED50 (the source's name).
Test [1] relates to RAW264.7. In words: Antiinflammatory activity against LPS-stimulated mouse RAW264.7 cells assessed as reduction in iNOS level at 10 uM relative to control. Set-up: scale not given: the % may be the effect or the level left. Put shortly: (§1)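 Immunoblot measured iNOS and COX-2 protein levels in RAW264.7 macrophages stimulated with LPS and treated at 10 μM. Levels are expressed as a percentage of cells given LPS alone.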

The subject of test [2] is RAW264.7. In words: Antiinflammatory activity against LPS-stimulated mouse RAW264.7 cells assessed as reduction in COX-2 level at 10 uM relative to control. The essentials:
as §1

In brackets after ≈: the same amount, converted by molar mass. Activity calls are given as the source filed them. No cut-off for these calls is given here.

`CCCC(=O)O[C@]1(C)CC[C@H](OC(C)=O)[C@@](C)(O)C[C@H]2O[C@@H]1[C@@H]1[C@@H](C(C)C)[C@H](O)[C@@H](OC(C)=O)[C@@](C)(O)[C@@H]12` [SIMPLEXIN F]: the EC50 in the test with HeLa, in the test with HEp-2, in the test with MCF7 and with Daoy was more than 20 µg/mL throughout.
With `C=C1C[C@H]2O[C@H]([C@H]3[C@@H]2[C@](C)(OC(C)=O)CC[C@@H]3C(C)C)[C@](C)(OC(=O)CCC)CC[C@@H]1O` [SIMPLEXIN A], in the test on RAW264.7 [1], the Activity is 15.9%. Also, the EC50 in the test on HeLa is more than 20 µg/mL; in the test with HEp-2, 12.1 µg/mL (≈ 26.9 µM); with MCF7 it was 12.1 µg/mL (≈ 26.8 µM); in the test on Daoy, 10.4 µg/mL (≈ 23 µM). Besides, in the test on RAW264.7 [2], the outcome was inactive.
As to `CCCC(=O)O[C@H]1[C@H](C(C)C)[C@@H]2[C@@H]([C@H]3C[C@](C)(O)[C@@H](OC(=O)CCC)CC[C@@](C)(OC(=O)CCC)[C@@H]2O3)[C@](C)(O)[C@@H]1OC(C)=O` [SIMPLEXIN D], the Activity in the test on RAW264.7 [1] came out at 37.7%. In addition, the EC50 with HeLa is more than 20 µg/mL; with HEp-2, more than 20 µg/mL; in the test with MCF7 it was 14.5 µg/mL (≈ 22.7 µM); in the test on Daoy it was 15.3 µg/mL (≈ 23.9 µM). Moreover, in the test with RAW264.7 [2], the outcome was inactive.
In the case of `CCCC(=O)O[C@H]1[C@H](C(C)C)[C@@H]2[C@@H]([C@H]3C[C@](C)(O)[C@@H](OC(C)=O)CC[C@@](C)(OC(=O)CCC)[C@@H]2O3)[C@](C)(O)[C@@H]1OC(C)=O` [SIMPLEXIN C], the EC50 in the test on HeLa, with HEp-2, with MCF7 and in the test on Daoy was more than 20 µg/mL each time.
Turning to `C=CC(=O)O[C@H]1CC[C@@](C)(OC(=O)CCC)[C@@H]2O[C@H](C[C@]1(C)O)[C@@H]1[C@H]2[C@@H](C(C)C)[C@H](OC(=O)CCC)[C@@H](OC(C)=O)[C@@]1(C)O` [SIMPLEXIN E], the Activity is given as 4.8% in the test with RAW264.7 [1] and 37.7% in the test with RAW264.7 [2]. For the same molecule, the EC50 with HeLa is 17.4 µg/mL (≈ 27.8 µM); in the test with HEp-2, 10.7 µg/mL (≈ 17.2 µM); in the test on MCF7 it was 7.19 µg/mL (≈ 11.5 µM); in the test with Daoy it was 12.8 µg/mL (≈ 20.4 µM).
Turning to `CCCC(=O)O[C@]1(C)CC[C@H](O)[C@@](C)(O)C[C@H]2O[C@@H]1[C@H]1[C@@H]2[C@](C)(OC(C)=O)CC[C@@H]1C(C)C` [SIMPLEXIN B], the EC50 in the test with HeLa, with HEp-2, with MCF7 and in the test with Daoy was more than 20 µg/mL in each case.
In the case of `CC(=O)O[C@H]1CC[C@@](C)(OC(C)=O)[C@@H]2O[C@H](C[C@]1(C)O)[C@@H]1[C@H]2[C@@H](C(C)C)[C@H](O)C[C@@]1(C)OC(C)=O` [SIMPLEXIN I], the EC50 in the test with HeLa, in the test on HEp-2, with MCF7 and in the test with Daoy was more than 20 µg/mL each time.
